# From PubChem BioAssay
# Calls of active or inactive are those of the source.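 The calls were made as follows, unless noted: active = inhibition at or above 50% relative to wild type and mutant plate controls; inactive = inhibition below 50%.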
# Key:
# [1] = inhibitors of TNFa-induced NFkB p65 translocation, primary screen, imaging, HUVEC, MLSMR starter and 10KST1 sets (AID 438;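 active = inhibition above 20% together with a positive visual image hit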;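 also: compound added about 3h40 before a 20 min TNFalpha stimulation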;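 as to inhibition: signal is the nuclear over cytoplasmic p65 intensity ratio per well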); details: HUVEC TNFa-induced p65 nuclear translocation; cell count: measured here: nuclei count (cytotoxicity indicator), at 2.08 µM; inhibition: at 2 µM, stronger effect = higher value, 0% TNFa-plus-vehicle, 100% no-TNFa wells
# [2] = inhibitors of E-selectin induction by TNFa, primary screen, imaging, HUVEC, immunofluorescence, MLSMR starter and 10KST1 sets (AID 487;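 active = visually confirmed hit in the image check and inhibition above 20%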;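 as to inhibition: signal is fraction of cell area covered by stained E-selectin grains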;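 as to nuclei count: 100% = median nuclei count of all wells on the same plate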); details: HUVEC TNFalpha-induced E-selectin immunofluorescence imaging, at 2 µM; inhibition: stronger effect = higher value; nuclei count: measured here: cell number, toxicity
# [3] = DUSP6 inhibitors restoring Erk phosphorylation by chemical complementation, primary imaging in DUSP6-transfected HeLa (AID 609;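 active = compounds giving at least 50% inhibition in the cell-based MKP-3 phosphatase rescue imaging test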;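 as to inhibition: phospho-Erk level distribution per well compared with pooled transfected vehicle control wells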); details: HeLa MKP-3 transfected, phospho-Erk imaging KS statistic, at 10 µM, cells stimulated with TPA for 15 min
# [4] = biological target: Dual specificity protein phosphatase 6 (Homo sapiens) (UniProt Q16828); assay: as above; details: HeLa MKP-3 transfected, phospho-Erk imaging KS statistic; at 10 µM; stronger effect = higher value; cells stimulated with TPA for 15 min
# [5] = biological target: Voltage-gated potassium channel subunit beta-2 (Rattus norvegicus) (UniProt P62483); assay: KvBeta enzyme negative modulators, primary screen, biochemical, NADPH fluorescence (AID 622;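 active = fluorescence slope higher than the sample average by over 3 SD, cut at about -0.22 in these data, passing the limit was not always enough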;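 also: slope of raw intensity against log time taken from 70 to 1610 s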); details: recombinant KvBeta, 4-cyanobenzaldehyde reduction, at 10 µM, stronger effect = higher value
# [6] = biological target: Voltage-gated potassium channel subunit beta-2 (Rattus norvegicus) (UniProt P62483); assay: KvBeta positive modulators, primary screen, biochemical, NADPH fluorescence (AID 623;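 active = NADPH fluorescence slope more negative than the mean of all samples by about 3 SD, 99.7% confidence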;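 also: fluorescence intensity change per second fitted from 20 to 320 s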); details: Recombinant KvBeta, NADPH fluorescence decrease slope, 10 min; at 10 µM; stronger effect = lower value
# [7] = biological target: Alpha-2C adrenergic receptor (Homo sapiens) (UniProt P18825); assay: modulators of alpha2C/GIRK thallium flux, primary screen, cell-based, HEK293 alpha2C/GIRK1/2 (AID 624;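 active = fluorescence slope after compound addition differing from the mean of all screened samples at 99.7% confidence, in either direction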;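 also: slope of fluorescence ratio to pre-addition baseline per second over 15 to 24 s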); details: thallium flux BTC fluorescence, at 10 µM, actives lie on both sides
# [8] = inhibitors of larval lipid processing in zebrafish, primary screen, whole organism, PED6 fluorescence, gall bladder and intestine (AID 686;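 active = a full or partial loss of lipid-probe fluorescence in the fish gall bladder, intestine or both, judged by eye; inactive = no fluorescence loss, or compound toxic to the fish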;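 also: larvae 5 to 7 days old with five fish per well; signal comes from phospholipase A2 cleavage of quenched PED6 carried via bile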); details: Zebrafish larvae PED6 lipid processing, fluorescence scoring; screened at 20 µM (by protocol)
# Outline: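 Incubation: overnight exposure of larvae to compound plus PED6 / Test system: live zebrafish larvae aged 5-7 days, whole organism / Amount: 5 larvae per well / Read-out basis: visual per-well fluorescence inhibition score / Signal: visual fluorescence microscopy scoring of gall bladder, gut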
# [9] = inhibitors of Chlamydomonas gravitaxis, primary screen, whole organism, Chlamydomonas reinhardtii, WT vs cilia-less mutant, absorbance, 96-well (AID 463189); details: OD600 absorbance, 2 days, at 10 µM, stronger effect = higher value;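 also: 0% = wild type cc124 cells in DMSO and 100% = ciliumless bld1 mutant cells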
# [10] = measured here: cell density z-score
# [11] = measured here: nuclear c-Myc green intensity z-score
# [12] = measured here: nuclear pErk red intensity z-score, stronger effect = higher value
# Sequence of Voltage-gated potassium channel subunit beta-2 (Rattus norvegicus) (P62483 whole entry, looked up): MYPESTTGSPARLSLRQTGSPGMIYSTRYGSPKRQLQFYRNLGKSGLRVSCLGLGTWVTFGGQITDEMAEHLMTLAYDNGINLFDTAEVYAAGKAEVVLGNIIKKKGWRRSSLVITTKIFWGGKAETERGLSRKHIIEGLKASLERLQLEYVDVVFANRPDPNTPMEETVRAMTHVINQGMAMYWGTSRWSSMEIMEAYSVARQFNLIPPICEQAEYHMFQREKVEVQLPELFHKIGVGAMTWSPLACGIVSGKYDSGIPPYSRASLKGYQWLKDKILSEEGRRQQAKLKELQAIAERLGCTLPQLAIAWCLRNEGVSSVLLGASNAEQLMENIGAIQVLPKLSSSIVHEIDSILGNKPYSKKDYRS
# Sequence of Alpha-2C adrenergic receptor (Homo sapiens) (P18825 whole entry, looked up): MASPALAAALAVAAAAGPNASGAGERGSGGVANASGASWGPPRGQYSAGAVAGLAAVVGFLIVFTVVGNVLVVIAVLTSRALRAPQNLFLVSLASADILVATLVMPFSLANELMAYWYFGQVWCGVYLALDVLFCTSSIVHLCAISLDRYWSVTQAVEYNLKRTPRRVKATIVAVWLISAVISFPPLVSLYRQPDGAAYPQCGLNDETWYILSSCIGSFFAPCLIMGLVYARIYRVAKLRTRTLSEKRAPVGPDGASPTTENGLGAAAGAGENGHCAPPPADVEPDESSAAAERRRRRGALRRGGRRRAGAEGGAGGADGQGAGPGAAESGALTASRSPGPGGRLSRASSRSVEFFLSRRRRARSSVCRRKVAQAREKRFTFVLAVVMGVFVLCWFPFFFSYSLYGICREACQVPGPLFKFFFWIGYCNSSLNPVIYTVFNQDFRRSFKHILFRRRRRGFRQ
# Sequence of Dual specificity protein phosphatase 6 (Homo sapiens) (Q16828 whole entry, looked up): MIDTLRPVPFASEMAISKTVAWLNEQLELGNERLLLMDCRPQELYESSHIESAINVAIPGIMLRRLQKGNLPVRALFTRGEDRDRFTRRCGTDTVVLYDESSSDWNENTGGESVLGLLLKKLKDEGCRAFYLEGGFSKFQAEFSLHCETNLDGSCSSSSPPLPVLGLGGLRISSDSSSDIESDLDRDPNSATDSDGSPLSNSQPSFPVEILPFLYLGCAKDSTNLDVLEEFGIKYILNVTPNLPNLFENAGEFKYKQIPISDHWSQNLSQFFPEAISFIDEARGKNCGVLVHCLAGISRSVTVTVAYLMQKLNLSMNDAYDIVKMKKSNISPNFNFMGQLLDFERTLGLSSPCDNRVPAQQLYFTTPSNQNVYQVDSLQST
structure (smiles),measurement,setting,value
CN1C(=O)NC(NC(=O)c2ccco2)(C(F)(F)F)C1=O (centres undefined),cell count,[1],489
same,inhibition,[1],-3.4% (inactive)
same,inhibition,[2],-78% (inactive)
same,nuclei count,[2],116%
same,z-score,[3]; [10],-0.0785
same,z-score,[3]; [11],-0.489
same,z-score,[3]; [12],0.527
same,inhibition,[4],3.5% (inactive)
same,fluorescence slope,[5],-0.504 (inactive)
same,NADPH fluorescence slope,[6],-6e-05 (inactive)
same,slope,[7],0.00753 (inactive)
same,outcome,[8],inactive
same,inhibition,[9],-10.1% (inactive)
c1coc(-c2nnc3sc(C4CCCCC4)nn23)c1,cell count,[1],653
same,inhibition,[1],-0.1% (inactive)
same,inhibition,[2],-85.2% (inactive)
same,nuclei count,[2],170%
same,z-score,[3]; [10],-0.617
same,z-score,[3]; [11],-0.759
same,z-score,[3]; [12],-0.627
same,inhibition,[4],1.12% (inactive)
same,fluorescence slope,[5],-0.451 (inactive)
same,NADPH fluorescence slope,[6],-0.000143 (inactive)
same,slope,[7],0.00424 (inactive)
same,outcome,[8],inactive
same,inhibition,[9],77.6% (active)
Cc1nc2c(=O)n(C)c(=O)[nH]c2n1Cc1ccccc1,cell count,[1],465
same,inhibition,[1],3.5% (inactive)
same,inhibition,[2],-59.5% (inactive)
same,nuclei count,[2],153%
same,z-score,[3]; [10],0.739
same,z-score,[3]; [11],0.0972
same,z-score,[3]; [12],1.29
same,inhibition,[4],-4.7% (inactive)
same,fluorescence slope,[5],-0.394 (inactive)
same,NADPH fluorescence slope,[6],-4.2e-05 (inactive)
same,slope,[7],0.00601 (inactive)
same,outcome,[8],inactive
same,inhibition,[9],-5.62% (inactive)
CC1(C)NC(=O)N(CC(O)Cn2nnc3ccccc32)C1=O (centres undefined),cell count,[1],372
same,inhibition,[1],3.9% (inactive)
same,inhibition,[2],-188% (inactive)
same,nuclei count,[2],122%
same,z-score,[3]; [10],0.214
same,z-score,[3]; [11],0.212
same,z-score,[3]; [12],2.03
same,inhibition,[4],-7.28% (inactive)
same,fluorescence slope,[5],-0.357 (inactive)
same,NADPH fluorescence slope,[6],2.5e-05 (inactive)
same,slope,[7],0.0051 (inactive)
same,outcome,[8],inactive
same,inhibition,[9],6.41% (inactive)
CC(C)Oc1ccc(Cc2c(O)nc(NCCCN(C)C)[nH]c2=O)cc1,cell count,[1],383
same,inhibition,[1],-15.2% (inactive)
same,inhibition,[2],-285% (inactive)
same,nuclei count,[2],152%
same,z-score,[3]; [10],-0.061
same,z-score,[3]; [11],-1.61
same,z-score,[3]; [12],-0.785
same,inhibition,[4],-2.07% (inactive)
same,fluorescence slope,[5],-0.396 (inactive)
same,NADPH fluorescence slope,[6],-1e-05 (inactive)
same,slope,[7],0.00657 (inactive)
same,outcome,[8],inactive
same,inhibition,[9],26.1% (inactive)
c1ccc(C2Nc3ccccc3-c3nc4ccccc4n32)nc1 (centres undefined),cell count,[1],467
same,inhibition,[1],5.5% (inactive)
same,inhibition,[2],-27.5% (inactive)
same,nuclei count,[2],101%
same,z-score,[3]; [10],-0.673
same,z-score,[3]; [11],0.738
same,z-score,[3]; [12],-0.0231
same,inhibition,[4],12.3% (inactive)
same,fluorescence slope,[5],-0.495 (inactive)
same,NADPH fluorescence slope,[6],-1.1e-05 (inactive)
same,slope,[7],0.00682 (inactive)
same,outcome,[8],inactive
same,inhibition,[9],-35.3% (inactive)
Cn1c(=O)n(CCc2ccccc2)c(=O)c2c1ncn2Cc1ccccc1,cell count,[1],505
same,inhibition,[1],-1.6% (inactive)
same,inhibition,[2],42.5% (inactive)
same,nuclei count,[2],115%
same,z-score,[3]; [10],-0.468
same,z-score,[3]; [11],1.76
same,z-score,[3]; [12],-0.503
same,inhibition,[4],-6.48% (inactive)
same,fluorescence slope,[5],-0.508 (inactive)
same,NADPH fluorescence slope,[6],-0.000139 (inactive)
same,slope,[7],0.00833 (inactive)
same,outcome,[8],inactive
same,inhibition,[9],-10.3% (inactive)
CCC(=O)Nc1cc(-c2nn(C)c(=O)c3ccccc23)ccc1N1CCCCC1,cell count,[1],527
same,inhibition,[1],-10.5% (inactive)
same,inhibition,[2],-20.7% (inactive)
same,nuclei count,[2],161%
same,z-score,[3]; [10],-0.258
same,z-score,[3]; [11],-0.867
same,z-score,[3]; [12],0.981
same,inhibition,[4],-3.5% (inactive)
same,fluorescence slope,[5],-0.373 (inactive)
same,NADPH fluorescence slope,[6],-2.2e-05 (inactive)
same,slope,[7],0.00441 (inactive)
same,outcome,[8],inactive
same,inhibition,[9],25.8% (inactive)
COCCN(C(=O)Nc1ccccc1)c1ccccc1C,cell count,[1],443
same,inhibition,[1],-5.7% (inactive)
same,inhibition,[2],-107% (inactive)
same,nuclei count,[2],186%
same,z-score,[3]; [10],-1.02
same,z-score,[3]; [11],-0.17
same,z-score,[3]; [12],-0.3
same,inhibition,[4],-3.95% (inactive)
same,fluorescence slope,[5],-0.32 (inactive)
same,NADPH fluorescence slope,[6],6.1e-06 (inactive)
same,slope,[7],0.00472 (inactive)
same,outcome,[8],inactive
same,inhibition,[9],-5.98% (inactive)
COc1cccc(OC)c1-c1nn2c(-c3ccco3)nnc2s1,cell count,[1],630
same,inhibition,[1],-5.2% (inactive)
same,inhibition,[2],-86.6% (inactive)
same,nuclei count,[2],172%
same,z-score,[3]; [10],0.253
same,z-score,[3]; [11],0.886
same,z-score,[3]; [12],-0.677
same,inhibition,[4],10.1% (inactive)
same,fluorescence slope,[5],-0.431 (inactive)
same,NADPH fluorescence slope,[6],-0.000166 (inactive)
same,slope,[7],0.00439 (inactive)
same,outcome,[8],inactive
same,inhibition,[9],5.78% (inactive)
CCCOC(=O)CSC1=C(C#N)C(c2ccccc2OCC)C(C#N)C(=O)N1 (centres undefined),cell count,[1],487
same,inhibition,[1],-1.9% (inactive)
same,inhibition,[2],-37.3% (inactive)
same,nuclei count,[2],101%
same,z-score,[3]; [10],0.769
same,z-score,[3]; [11],-0.531
same,z-score,[3]; [12],1.5
same,inhibition,[4],7.48% (inactive)
same,fluorescence slope,[5],-0.499 (inactive)
same,NADPH fluorescence slope,[6],-0.000121 (inactive)
same,slope,[7],0.00584 (inactive)
same,outcome,[8],inactive
same,inhibition,[9],-14.4% (inactive)
CC(C)CN1C(=O)NC(NC(=O)c2cccnc2)(C(F)(F)F)C1=O (centres undefined),cell count,[1],488
same,inhibition,[1],-2.8% (inactive)
same,inhibition,[2],-106% (inactive)
same,nuclei count,[2],130%
same,z-score,[3]; [10],0.462
same,z-score,[3]; [11],-0.157
same,z-score,[3]; [12],-1.2
same,inhibition,[4],1.75% (inactive)
same,fluorescence slope,[5],-0.505 (inactive)
same,NADPH fluorescence slope,[6],-7.1e-06 (inactive)
same,slope,[7],0.00612 (inactive)
same,outcome,[8],inactive
same,inhibition,[9],-0.985% (inactive)
COc1cccc(C2C(C#N)=C(N)Oc3cc(C)[nH]c(=O)c32)c1OC (centres undefined),cell count,[1],508
same,inhibition,[1],-31.3% (inactive)
same,inhibition,[2],-89.8% (inactive)
same,nuclei count,[2],158%
same,z-score,[3]; [10],-0.315
same,z-score,[3]; [11],-0.918
same,z-score,[3]; [12],-0.838
same,inhibition,[4],-2.47% (inactive)
same,fluorescence slope,[5],-0.524 (inactive)
same,NADPH fluorescence slope,[6],-4.3e-05 (inactive)
same,slope,[7],0.00584 (inactive)
same,outcome,[8],inactive
same,inhibition,[9],9.96% (inactive)
